TLR4 MyD88 comp: TLR4-MyD88 interaction inhibition in cells; HeLa CL3-4 TLR4/MyD88 BLA complementation, FRET ratio; inhibition, % at 8.4 µM; actives 0.18% (n = 200,000); O00206+Q99836; AID 861; in the data active = inhibition above about 25%;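 note: 0% = vehicle and 100% = reference inhibitor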
TLR9-MyD88 block: TLR9-MyD88 interaction inhibition | inhibition, % at 4.98 µM | AID 504734 | Q9NR96+Q99836 | actives 0.21% (n = 340,000) | CHO BLA complementation TLR9-MyD88, CCF4 FRET ratio;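 active = inhibition above the mean over all tested compounds plus 3 SD, cut at about 21% in these data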;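 note: 0% = DMSO only wells and 100% = clavulanate BLA inhibitor control wells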
Hep lipid drop: hepatic lipid droplet formation modulation; actives 0.4% (n = 240,000); AML12 mouse hepatocytes, oleate lipid droplets, BODIPY imaging; AID 1656; inhibition, % at 6.5 µM;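 active = lipid droplet intensity inhibited by at least 50%, with more than 500 cells counted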
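Material: mouse AML12 hepatocyte cell line, fixed after treatment; Timing: compound with oleate, overnight; Technique: high-content imaging of BODIPY-stained droplets and DAPI nuclei; Probe or stimulus: oleate, 100 µM final; Dosing: compound at 6.5 µM only.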
NOD2-RIPK2 inh: inhibitors of human NOD2-RIPK2 interaction | CHO BLA complementation NOD2-RIPK2, CCF4 ratio | actives 0.38% (n = 360,000) | AID 624267 | inhibition, % at 4.98 µM | O43353; in the data active = inhibition above about 21%;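 note: 0% = vehicle only and 100% = reference blocker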
SR-BI DiI inh: inhibitors of mouse SR-BI mediated HDL lipid uptake. ldlA[mSR-BI] CHO cells, DiI-HDL uptake fluorescence, 3 h. actives 0.96% (n = 320,000). Q61009. inhibition, % at 12.5 µM. AID 488896;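 active = mean replicate inhibition of at least 70% and a set share of replicates each scoring 70 or more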;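 note: 0% = median of neutral control wells and 100% = median of positive control wells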
Target sequence (Q61009 whole entry, looked up): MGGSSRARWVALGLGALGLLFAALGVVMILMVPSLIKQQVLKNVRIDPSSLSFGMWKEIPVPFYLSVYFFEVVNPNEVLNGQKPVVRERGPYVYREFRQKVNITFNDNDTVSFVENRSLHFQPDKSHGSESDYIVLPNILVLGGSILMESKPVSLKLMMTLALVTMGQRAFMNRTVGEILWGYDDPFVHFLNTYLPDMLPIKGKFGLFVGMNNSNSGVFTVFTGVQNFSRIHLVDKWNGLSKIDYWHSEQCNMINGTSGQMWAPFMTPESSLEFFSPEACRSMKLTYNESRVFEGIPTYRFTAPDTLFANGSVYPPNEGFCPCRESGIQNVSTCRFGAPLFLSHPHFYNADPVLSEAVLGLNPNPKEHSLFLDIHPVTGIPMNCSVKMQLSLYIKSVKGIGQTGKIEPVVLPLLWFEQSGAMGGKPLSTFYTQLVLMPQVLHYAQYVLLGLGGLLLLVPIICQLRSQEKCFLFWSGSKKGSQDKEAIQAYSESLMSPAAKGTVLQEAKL
SR-BI uptake up: enhances SR-BI lipid uptake from DiI-HDL | AID 504775 | activation, % at 12.5 µM | actives 0.096% (n = 320,000) | CHO ldlA[mSR-BI] cells, DiI-HDL uptake fluorescence, 3 h; 100 = double the neutral-control signal;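 active = mean replicate activation of at least 60% and every replicate at or above 60%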;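 note: 0% = median plate neutral-control signal and 100% = twice that signal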
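Assay system: CHO ldlA[mSR-BI] cells, LDL receptor-null, SR-BI overexpressing; medium: Ham's F12 with 0.5% BSA, HEPES 25 mM, pH 7.4; also added: DiI-HDL 10 µg/mL; timing: 3 h uptake period with compound, 37 °C; signal: DiI fluorescence, bottom read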
Hep lipid conf: confirmation of inhibitors of hepatic lipid droplet formation | shares compounds with Hep lipid drop | AML12 mouse hepatocytes, BODIPY lipid droplet imaging; droplets induced with 100 µM oleic acid | inhibition, % at 5.2 µM | actives 65% (n = 870);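 active = inhibition of lipid droplet metric at least 50%, with more than 300 cells in each of four replicates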;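 note: plate controls were DMSO with oleic acid for no effect and 5 µM Triacsin-C for full effect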
AML12 tox img: AML12 hepatocyte cytotoxicity (counter-screen); AID 463200; shares compounds with Hep lipid drop; actives 3% (n = 870); AML12 mouse hepatocytes, DAPI nuclear morphology cytotoxicity imaging; stronger effect = higher value; cells fed 100 µM oleate overnight; z-score at 5 µM; in the data active = z-score above about 6.3;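 note: compound exposure lasted overnight at 37 °C before fixation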
AML12 tox ATP: confirmation of cytotoxicity in AML12 mouse hepatocytes; cytotoxicity, % at 50 µM; AML12 mouse hepatocyte viability, ATP luminescence; cells loaded with 100 µM oleic acid; shares compounds with Hep lipid drop; 530 tested, under 10 active;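 active = cytotoxicity above 50% in each of four replicates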;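 note: compound exposure lasted overnight at 37 °C before the ATP read; 0% = DMSO-treated cells and 100% = wells with no cells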
The depositor's hits bear a star; . = no result given. Only some compounds are listed: those with a hit (about 1.6% of all), similar ones and a draw of the others.

SMILES	TLR4 MyD88 comp	TLR9-MyD88 block	Hep lipid drop	NOD2-RIPK2 inh	SR-BI DiI inh	SR-BI uptake up	Hep lipid conf	AML12 tox img	AML12 tox ATP
COc1ccc(NC(=O)CSc2nc3ccccc3nc2N2CCCCC2)cc1	.	10.1	73.2*	-6.3	24.7	-24.7	108.4*	-0.721	1.2
COc1ccc(C(=O)N2CCN(CCNC(=O)C(=O)Nc3ccc(Br)cc3)CC2)cc1	.	-7.2	2.9	5.8	20.6	-20.6	.	.	.
CNc1nc(C)c(C(=O)c2ccc(Cl)cc2)s1	-13.7	14.8	65.4*	-6.7	-13.7	13.7	21.7	-0.138	.
CCOc1ccc(NS(=O)(=O)c2ccc(C(=O)N(CC)CC(=O)NCc3cccs3)cc2)cc1	.	-8.5	77.8*	-10.5	10.2	-10.2	98.1*	-0.106	20.1
C/C(=N\Nc1nc(-c2ccccc2)cs1)c1cccs1	-2.0	-5.3	52.5*	-5.7	37.8	-37.8	96.1*	-1.2	27.7
COc1ccc(-c2cc(C(F)(F)F)nc(SCC(=O)NCCN3CCOCC3)n2)cc1OC	-6.3	-6.7	1.1	9.1	58.9	-58.9	.	.	.
O=S1(=O)[C@H]2C[C@H](CO)O[C@@]2(CO)CN1Cc1ccc(-c2ccc(F)cc2)cc1	.	-14.3	.	-15.4	6.2	-6.2	.	.	.
O=C(Cc1cccc2ccccc12)Nc1nc(-c2cccc([N+](=O)[O-])c2)cs1	-4.9	1.6	68.5*	-1.6	24.5	-24.5	100.0*	-1.03	31.2
CCC(NC(=O)c1cc(COc2cncc(Cl)c2)on1)c1ccncc1 (stereo unspecified)	.	1.6	65.1*	7.3	-18.9	18.9	11.5	-0.576	.
COc1ccccc1C(=O)Nc1cc(Cl)ccc1-n1cncn1	.	0.5	-14.4	0.9	29.4	-29.4	.	.	.
CCN1C(=O)c2ccccc2Sc2ccc(C(=O)NCCC(C)C)cc21	.	8.3	94.8*	-3.5	14.8	-14.8	98.1*	0.796	.
CC1(C)NC(=S)NC1=S	.	-0.5	.	-15.0	-14.4	14.4	.	.	.
COc1ccc(Cl)cc1NC(=O)CN(C)C(=O)Cc1ccc2c(c1)CCC2	.	1.2	52.0*	-2.4	19.4	-19.4	84.6*	0.128	19.0
O=C(Nc1ccccc1)C1=C(O)CC(c2ccco2)CC1=Nc1ccccc1 (stereo unspecified)	-1.2	-1.6	.	3.4	49.5	-49.5	.	.	.
COc1ccc(NC(=O)CCC(=O)Nc2cc(OC)c(NC(=O)c3cccs3)cc2OC)cc1	.	1.4	70.6*	1.9	19.6	-19.6	109.4*	0.0354	8.8
Cc1ccccc1C(=O)Nc1ccc(C(=O)NNC(=O)CCCOc2ccc(Cl)cc2Cl)cc1	4.7	-2.3	.	-10.7	25.8	-25.8	.	.	.
COc1ccc(C(=O)c2cc([N+](=O)[O-])ccc2N2CCN(C)CC2)cc1	-4.4	-5.3	14.5	-4.4	19.5	-19.5	.	.	.
O=C(Cc1coc2ccc3ccccc3c12)NC1CCCc2ccccc21 (stereo unspecified)	-5.3	-10.5	51.9*	-10.4	43.3	-43.3	91.4*	0.157	18.8
CCOc1ccc(NS(=O)(=O)c2ccc(C(=O)N3CCCCC3)cc2)cc1	.	5.2	57.3*	-2.1	-18.3	18.3	87.1*	0.114	20.6
CC(C)(C)c1ccc(-c2nnc(SCC(=O)Nc3sc4c(c3C#N)CCCC4)o2)cc1	-5.2	-3.8	57.9*	0.4	-5.7	5.7	2.0	-1.26	.
CC(OC(=O)c1ccc(F)cc1)C(=O)Nc1nc(-c2cccc([N+](=O)[O-])c2)cs1 (stereo unspecified)	-5.1	0.9	-1.6	-1.4	27.9	-27.9	.	.	.
O=c1c2cc(F)ccc2sn1-c1ccc(F)cc1	.	16.4	.	19.3	-9.9	9.9	.	.	.
COC(=O)Cc1c(C)c2ccc(OCC(=O)N3CCC(C)CC3)c(C)c2oc1=O	.	7.9	21.0	-1.0	13.4	-13.4	.	.	.
C/C(=N/NC(=O)C(O)(c1ccccc1)c1ccccc1)c1ccc([N+](=O)[O-])o1	8.8	6.8	12.7	-2.5	12.6	-12.6	.	.	.
COc1cccc(NC(=O)CSc2nc3ccccc3nc2N2CCCC2)c1	.	-3.1	58.3*	6.3	11.3	-11.3	99.2*	-0.715	8.0
SMILES	TLR4 MyD88 comp	TLR9-MyD88 block	Hep lipid drop	NOD2-RIPK2 inh	SR-BI DiI inh	SR-BI uptake up	Hep lipid conf	AML12 tox img	AML12 tox ATP
CSCCC(NS(=O)(=O)Cc1ccccc1)C(=O)NNc1ccccc1 (stereo unspecified)	.	.	.	8.3	.	.	.	.	.
COc1ccc(Cl)c(NC(=O)C/C(C)=N/NC(=O)CCc2ccccc2)c1	.	1.5	122.2*	5.1	-7.5	7.5	98.9*	-0.547	11.9
COc1ccc(N(Cc2cc(=O)[nH]c3ccccc23)C(C)=O)cc1	.	6.3	74.9*	14.3	-10.8	10.8	0.2	0.313	.
O=C(CNc1cc(S(=O)(=O)N2CCCC2)ccc1OCC(F)(F)F)Nc1cccc(C(F)(F)F)c1	-12.1	2.1	54.1*	-2.8	.	.	-4.2	0.042	.
CCc1nc2ccc(C(=O)NCCCn3ccnc3)cn2c1N(CC)CCOC	.	.	.	-2.4	.	.	.	.	.
Cc1ccc(-n2nc3c(=O)n(C(C)C(=O)NCCc4cccs4)nc(C)c3c2C)cc1 (stereo unspecified)	.	2.1	52.7*	-1.0	19.9	-19.9	96.3*	-0.498	19.9
Cc1onc(-c2ccccc2Cl)c1C(=O)Nc1sc2c(c1C#N)CCC2	4.0	4.0	-5.0	-14.2	38.4	-38.4	.	.	.
Cc1ccc(CNC(=O)c2ccc(N3CCC4(CC3)CC(c3ccccc3)=NO4)c(NC(=O)c3ccc(Br)cc3)c2)cc1	.	-9.9	73.1*	3.5	39.0	-39.0	104.4*	0.662	-0.6
CCOC(=O)c1ccc(S(=O)(=O)Nc2ccc(N3CCOCC3)cc2)cc1	.	-0.6	86.5*	3.1	-20.5	20.5	79.3*	-0.0942	4.3
